Data taken from PubChem BioAssay AID493091 (Sanford-Burnham Center for Chemical Genomics, 2011).
Screen size: about 340,000 compounds; about 3,000 (0.88%) were called active. The list comes from a sample in which actives are over-represented; it also holds similar structures and randomly drawn compounds. Values without a mark were called inactive.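 The calls were made as follows: active = inhibition above about 50% at 20 µM (limit read from the data); inactive = the rest.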

biological target: Carboxy-terminal domain RNA polymerase II polypeptide A small phosphatase 1 (Homo sapiens) (UniProt Q9GZU7); assay: inhibition of human SCP1 dephosphorylation activity – biochemical, colorimetric, uHTS, primary screen (AID 493091); details: Recombinant Scp1, phosphopeptide, malachite green phosphate absorbance; at 20 µM; active compounds read high;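 also: plate controls were DMSO wells with enzyme for no effect and wells lacking enzyme for full effect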
Sequence (Q9GZU7 76-261 limits assumed): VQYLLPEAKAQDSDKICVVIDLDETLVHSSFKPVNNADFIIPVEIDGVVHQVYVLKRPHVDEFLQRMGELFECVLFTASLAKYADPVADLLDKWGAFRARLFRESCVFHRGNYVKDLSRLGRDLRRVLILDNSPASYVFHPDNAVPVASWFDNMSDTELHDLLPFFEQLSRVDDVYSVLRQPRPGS
Outline: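 Material: truncated SCP-1 phosphatase (76-261aa) / Buffer or medium: 50 mM Tris acetate pH 5.5, 0.005% Tween-20, 10 mM MgCl2 / Compound dosing: one concentration, 20 µM, with 1.0% DMSO / Incubation: 45 min room-temperature reaction, 5 min colour, 30 min stabiliser / Detection: colorimetric free-phosphate detection, absorbance 630 nm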

SMILES	inhibition
Cc1ccn2c(=O)nc(SCC(=O)NCc3ccc4c(c3)OCO4)nc2c1	73.6% (active)
COc1ccccc1CN1CCNC(=O)C1CC(=O)N(C)CC1CCOCC1 (stereo not drawn)	-2.19%
COCCNC(=O)c1snc2ccc(Cl)cc12	-6.6%
Cc1nnc(SCC(=O)Nn2cnnc2)s1	-3.13%
Cc1cc(C)cc(C(=O)NC2C(=O)N3C(C(=O)O)=C(CSc4nnc(C)s4)CSC23)c1 (stereo not drawn)	4.73%
CCCCOC(=O)c1ccc(N2C(=O)CC(N3CCN(C/C=C/c4ccccc4)CC3)C2=O)cc1 (stereo not drawn)	-2.23%
COc1ccc(S(=O)(=O)N2CCN(CC(=O)N3CCOCC3)CC2)cc1OC	-0.04%
COc1ccc(-c2ccc(CCC(=O)O)n2-c2ccc(O)cc2)cc1	-8.68%
O=C(COC(=O)/C=C/c1ccc(Br)o1)Nc1cccc(S(=O)(=O)N2CCOCC2)c1	56% (active)
O=C(CNC(=O)C(c1ccccc1)c1ccccc1)N/N=C\c1ccc2c(c1)OCO2	59.5% (active)
COC(=O)c1ccccc1NC(=O)C1(S(=O)(=O)c2ccc(Cl)cc2)CC1	82.2% (active)
CSCCC(NC(=O)c1ccco1)C(=O)OCC(=O)Nc1ncc(Cl)c(C)c1Cl (stereo not drawn)	2.12%
CCNC(=S)NCC	-5.72%
COc1ccc(NS(=O)(=O)c2cccc3nsnc23)cc1Cl	-12.1%
CCOc1cc2[nH]c(=S)n(CCCN3CCCC3=O)c(=O)c2cc1OCC	-8.04%
CCNC(=O)COc1cc(C)c(Br)c(C)c1	-2.07%
CCCn1nc(NS(=O)(=O)c2ccc(F)cc2)c2cc3ccccc3nc21	3.78%
O=C(CCNC(=O)c1ccccc1Cl)NCc1ccco1	18.8%
CC(=O)N1CCN(S(=O)(=O)c2cccc(C(=O)NC3CCC(C)CC3)c2)CC1 (stereo not drawn)	5.39%
COC(=O)C1C(=O)NCC1c1ccc(OC)cc1 (stereo not drawn)	-1.05%
Cc1ccc(S(=O)(=O)NCCC(=O)NNC(=O)C2COc3ccccc3O2)cc1 (stereo not drawn)	-1.94%
O=C(COC(=O)CCC(=O)c1cccs1)NCc1ccco1	96.1% (active)
CSc1ccc(/C=N/NC(=O)c2cccc(Cl)c2)cc1	63.9% (active)
NS(=O)(=O)c1cccc(NC(=O)COC(=O)/C=C/c2ccco2)c1	26.2%
Cn1nc(C(C)(C)C)c([N+](=O)[O-])c1C(N)=O	-0.65%
O=C(N/N=C/c1ccccc1O)C1CCCC1	-10.5%
Cc1ccc(S(=O)(=O)NCC(=O)N2CCOCCOCCOCCOCC2)cc1	-7.08%
O=C(C[n+]1cc(Br)cc2ccccc21)c1ccc(F)cc1	-4.19%
